In the library only some 1.5% were active in any assay of this set; here they are far more common.
Lipid droplet: modulators of hepatic lipid droplet formation | AML12 mouse hepatocytes, oleate lipid droplets, BODIPY imaging | inhibition, % at 6.5 µM | hit rate 0.4% among 240,000;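 active = lipid droplet intensity inhibited by at least 50%, with more than 500 cells counted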
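System: AML12 hepatocytes (mouse). Probe or stimulus: oleic acid at 100 µM to induce lipid droplet formation. Times: overnight treatment with compound plus oleate. Detection: Image-based BODIPY and DAPI two-channel analysis. Evaluation: percent inhibition of filter-corrected integrated lipid droplet intensity per well.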
STAT1 blocker: reduces IFN-gamma driven STAT1 reporter signal; NIH 3T3 STAT1-luciferase reporter, luminescence; inhibition, % at 5.5 µM; hit rate 0.35% among 200,000; AID 920;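 active = inhibition above a set limit, the mean inhibition across all tested compounds plus 3 SD, cut at about 34% in these data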
PPC-1+TRAIL kill: kills PPC-1 cancer cells in the presence of TRAIL; hit rate 0.41% among 220,000; PPC-1 cells + TRAIL, ATPLite viability luminescence; cell killing (% activity), % at 4 µM or 5 µM; AID 1443;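 active = cell killing above 50% in the first pass at 4 µM, then a duplicate retest at 5 µM averaging 50% or more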
STAT3 blocker: reduces IL-6 driven STAT3 reporter signal; U3A cells, IL-6 STAT3-luciferase reporter, luminescence; host cell line lacks STAT1; inhibition, % at 5.5 µM; hit rate 0.89% among 190,000;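 active = inhibition above the mean inhibition across all screened compounds plus 3 SD, cut at about 44% in these data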
Platelet DG rel: modulates dense granule release in human platelets. hit rate 0.22% among 300,000. human platelet-rich plasma, SFLLRN dense granule ATP release, luminescence. inhibition, %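 (compounds screened at 7.5 µM in platelet-rich plasma)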;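 active = mean replicate score, as percent of positive control, at or above 50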
H9c2 TAG inh: inhibitors of triacylglycerol accumulation. hit rate 0.66% among 230,000. H9c2 cells, Nile Red lipid (TAG) fluorescence; cells loaded with 200 µM oleic acid. inhibition, % at 12.5 µM. AID 651582;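 active = pattern-corrected inhibition of lipid staining of at least 50% with the nuclear-stain viability signal not falling by more than 50%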
Hep lipid conf: hepatic lipid droplet formation inhibition, confirmed. hit rate 65% among 870. inhibition, % at 5.2 µM. shares compounds with Lipid droplet. AML12 mouse hepatocytes, BODIPY lipid droplet imaging; droplets induced with 100 µM oleic acid;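 active = inhibition of lipid droplet metric at least 50%, with more than 300 cells in each of four replicates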
AML12 tox img: counter-screen for cytotoxicity in AML12 mouse hepatocytes. shares compounds with Lipid droplet. DAPI nuclear morphology cytotoxicity imaging; active compounds read high; cells fed 100 µM oleate overnight. z-score at 5 µM. hit rate 3% among 870; in the data active = z-score above about 6.3;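 note: compound exposure lasted overnight at 37 °C before fixation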
AML12 tox ATP: AML12 hepatocyte cytotoxicity, confirmed. shares compounds with Lipid droplet. AML12 mouse hepatocyte viability, ATP luminescence; cells loaded with 100 µM oleic acid. cytotoxicity, % at 50 µM. 530 tested, under 10 active. AID 463219;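 active = cytotoxicity above 50% in each of four replicates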;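 note: compound exposure lasted overnight at 37 °C before the ATP read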
Large screens that a line does not name were inactive (follow-up assays come after a bar, where shown).

CCN(CC)C(=O)CC(c1ccc(OC)cc1)c1c(OC)cc(OC)c2ccc(=O)oc12 (stereo unspecified)	Lipid droplet 64.4 (no result: STAT1 blocker, STAT3 blocker) | Hep lipid conf inactive | AML12 tox img inactive
O=C(O)CCCNS(=O)(=O)c1ccc(F)cc1	none (no result: Lipid droplet, H9c2 TAG inh)
Cc1ccc(C(C(=O)NC2CCCCC2)N(C(=O)c2csnn2)C2CCCC2)o1 (stereo unspecified)	Lipid droplet 52.1 (no result: H9c2 TAG inh) | Hep lipid conf 81.2 | AML12 tox img inactive | AML12 tox ATP inactive
Cc1nc(Nc2ccc(O)cc2)c2c3c(sc2n1)CCCC3	Lipid droplet 60.3 (no result: STAT1 blocker, STAT3 blocker) | Hep lipid conf 75.2 | AML12 tox img inactive
CCN(CC)C(=O)C1=C(C)N(CCCOC)C(=O)C(CC(=O)NC2CCCCC2)C1 (stereo unspecified)	none (no result: Lipid droplet, STAT1 blocker, PPC-1+TRAIL kill, STAT3 blocker, Platelet DG rel)
CCOC(=O)CSc1c(-c2cccs2)[nH]c2ccccc12	Lipid droplet 82.9 (no result: H9c2 TAG inh) | Hep lipid conf 95.4 | AML12 tox img inactive | AML12 tox ATP inactive
CN1C(=O)C2(NCCc3c2[nH]c2ccccc32)c2ccccc21 (stereo unspecified)	none (no result: H9c2 TAG inh)
CCOc1ccc(CC(=O)Nc2ccc(NC(=O)c3ccco3)cc2)cc1OCC	Lipid droplet 56.9 | Hep lipid conf 98.2 | AML12 tox img inactive | AML12 tox ATP inactive
CNC(=O)OCc1nc(SSC(C)(C)C)n(C)c1COC(=O)NC	none (no result: Lipid droplet, STAT1 blocker, PPC-1+TRAIL kill, STAT3 blocker, Platelet DG rel)
CC(=O)Nc1cc2nn(-c3ccccc3)nc2cc1C	none (no result: STAT1 blocker, PPC-1+TRAIL kill, STAT3 blocker)
O=c1[nH]c2ccccc2nc1NCc1ccccc1	none (no result: STAT1 blocker, PPC-1+TRAIL kill, STAT3 blocker)
N#CC1=C(N)OC2=C(C(=O)CC(c3ccccc3)C2)C1c1cccnc1 (stereo unspecified)	none (no result: H9c2 TAG inh)
COc1cc(N2CCCC2)c(OC)cc1/C=C(/C#N)c1ccc(F)cc1	Lipid droplet 50.1 | Hep lipid conf inactive | AML12 tox img inactive
CC(=O)Nc1ccc(-c2csc(NC(=O)Cc3cccc(F)c3)n2)cc1	Lipid droplet 64.3 (no result: STAT1 blocker, PPC-1+TRAIL kill, STAT3 blocker, H9c2 TAG inh) | Hep lipid conf 100.5 | AML12 tox img inactive | AML12 tox ATP inactive
O=C(N/N=C/c1cccnc1)c1cccc(Cl)c1	none (no result: STAT1 blocker, PPC-1+TRAIL kill, STAT3 blocker, H9c2 TAG inh)
COc1cc(NC(=O)c2ccco2)c(OC)cc1NC(=O)CCC(=O)Nc1cc(C)cc(C)c1	Lipid droplet 96.7 (no result: H9c2 TAG inh) | Hep lipid conf 106.8 | AML12 tox img inactive | AML12 tox ATP 56.3
CCc1ccc(NC(=O)CSc2nnc(C)c(=O)n2N)cc1	Lipid droplet 58.3 (no result: STAT1 blocker, PPC-1+TRAIL kill, STAT3 blocker) | Hep lipid conf 89.1 | AML12 tox img inactive | AML12 tox ATP inactive
CC(=O)Nc1ccc(-c2csc(NC(=O)Cc3ccccc3F)n2)cc1	Lipid droplet 57.7 (no result: STAT1 blocker, PPC-1+TRAIL kill, STAT3 blocker, H9c2 TAG inh) | Hep lipid conf 74.9 | AML12 tox img inactive | AML12 tox ATP inactive
COc1ccc2nc(N=Nc3ccc(O)c4ccccc34)sc2c1	Lipid droplet 70.6 (no result: H9c2 TAG inh) | Hep lipid conf 104.7 | AML12 tox img inactive
CCOC(=O)C1(C)CCN1C(=O)c1ccccc1 (stereo unspecified)	none (no result: Lipid droplet, STAT1 blocker, PPC-1+TRAIL kill, STAT3 blocker, Platelet DG rel)
CCOC(=O)c1cccc(NC(=O)c2cccs2)c1	none (no result: Lipid droplet, H9c2 TAG inh)
C=CCN(C(=O)c1csnn1)C(C(=O)NC1CCCCC1)c1ccccc1F (stereo unspecified)	Lipid droplet 55.7 (no result: STAT1 blocker, PPC-1+TRAIL kill, STAT3 blocker, H9c2 TAG inh) | Hep lipid conf 92.6 | AML12 tox img inactive | AML12 tox ATP inactive
O=C(Nc1ccc(NC(=O)c2cc3ccccc3o2)cc1)c1ccco1	Lipid droplet 70.3 (no result: STAT1 blocker, PPC-1+TRAIL kill, STAT3 blocker, H9c2 TAG inh) | Hep lipid conf 64.6 | AML12 tox img inactive | AML12 tox ATP inactive
C[C@@]12C(=O)Nc3cc(Cl)ccc3C(=O)N1[C@H]1c3cc(Cl)ccc3OC[C@@H]1[C@@H]2c1ccccc1	none (no result: Lipid droplet, STAT1 blocker, PPC-1+TRAIL kill, STAT3 blocker, Platelet DG rel)
COc1ccc(CN(C)C(=O)CNC(=O)Cc2cccc3ccccc23)c(OC)c1OC	Lipid droplet 52.8 (no result: STAT1 blocker, PPC-1+TRAIL kill, STAT3 blocker) | Hep lipid conf 82.5 | AML12 tox img inactive | AML12 tox ATP inactive
CCC(=O)Nc1ccc(NC(=O)c2ccco2)cc1	none (no result: Lipid droplet, H9c2 TAG inh)
